Reference: ChEMBL document CHEMBL1126152, “Fluoronaphthyridines as antibacterial agents. 4. Synthesis and structure-activity relationships of 5-substituted-6-fluoro-7-(cycloalkylamino)-1,4-dihydro-4-oxo-1,8- naphthyridine-3-carboxylic acids” (J Med Chem, 1992)
Values after ≈ are worked out from the molar mass of the structure shown.

What was measured:
Escherichia coli [1] = assay: In vitro for antibacterial activity against Escherichia coli; type: functional
Outline: (§1)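 MIC by serial 2-fold broth dilution in nutrient broth with an inoculum of 10^6 CFU/mL. Compound range was 0.0005–250 μg/mL. Plates were incubated 18 h at 37 °C. MIC was taken as the lowest concentration preventing visible growth.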

Staphylococcus aureus [2] = assay: Antibacterial activity against Staphylococcus aureus; type: functional
Streptococcus pneumoniae [3] = assay: Antibacterial activity against Streptococcus pneumoniae; type: functional
[4] = Partition coefficient (logD); conditions: octanol/water
Bacteroides fragilis = assay: In vitro for antibacterial activity against […].; type: functional; outline: as §1
Enterobacter cloacae = assay: In vitro for antibacterial activity against Enterobacter cloacae; type: functional
Pseudomonas aeruginosa [5] = assay: In vitro for antibacterial activity against Pseudomonas aeruginosa; type: functional; outline: as §1
Enterococcus faecalis = assay: In vitro for antibacterial activity against Enterococcus faecalis; type: functional; outline: as §1
Proteus mirabilis = assay: In vitro for antibacterial activity against Proteus mirabilis; type: functional; outline: as §1
Klebsiella pneumoniae = assay: In vitro for antibacterial activity against Klebsiella pneumoniae; type: functional; outline: as §1
Morganella morganii = assay: In vitro for antibacterial activity against Morganella morganii; type: functional; outline: as §1
Serratia marcescens = assay: In vitro for antibacterial activity against Serratia marcescens; type: functional; outline: as §1
Escherichia coli [6] = assay: Compound was tested for […] against Escherichia coli A 15119 after oral administration of drug in mice; type: functional; conditions: read-out: PD50
Outline: (§2)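 Mouse protection test against systemic infection. Compound was dissolved in sterile water and given orally to female OF1-strain Swiss mice weighing 18–25 g, with five mice per group.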

Streptococcus pneumoniae [7] = assay: animal or person; type: functional; conditions: in Mus musculus, po, read-out: PD50
Pseudomonas aeruginosa [8] = assay: animal or person; type: functional; conditions: in Mus musculus, po, read-out: PD50
Staphylococcus = assay: Compound was tested for […] against Staphylococcus aureus A 15090 after oral administration of drug in mice; type: functional; conditions: read-out: PD50; outline: as §2
Mus musculus = organism: Mus musculus; conditions: in vivo
Staphylococcus aureus [9] = assay: animal or person; type: functional; conditions: in Mus musculus, po, read-out: PD50
[10] = % dose recovered in mouse urine; conditions: % recovery
in vivo = conditions: mouse, plasma, T1/2
[11] = Lethal dose was determined in OF1-strain female Swiss mice after oral administration of the drug; conditions: mouse, in vivo
[12] = Lethal dose was determined in OF1-strain female Swiss mice after intra venous administration of the drug; conditions: mouse, in vivo, iv
[13] = Solubility was measured at PH - 7.2 buffer

SMILES | MIC (Escherichia coli [1]) [µg/mL] | MIC (Staphylococcus aureus [2]) [µg/mL] | MIC (Streptococcus pneumoniae [3]) [µg/mL] | MIC (Bacteroides fragilis) [µg/mL] | MIC (Enterobacter cloacae) [µg/mL] | MIC (Pseudomonas aeruginosa [5]) [µg/mL] | MIC (Enterococcus faecalis) [µg/mL] | MIC (Proteus mirabilis) [µg/mL] | MIC (Klebsiella pneumoniae) [µg/mL] | MIC (Morganella morganii) [µg/mL] | MIC (Serratia marcescens) [µg/mL] | ED50 (Pseudomonas aeruginosa [8]) [mg/kg] | other results
CC(C)(CF)n1cc(C(=O)O)c(=O)c2cc(F)c(N3CC[C@H](N)C3)nc21 | 0.03 (≈ 0.0819 µM) | 0.03 (≈ 0.0819 µM) | 0.03 (≈ 0.0819 µM) | 16 (≈ 43.7 µM) | 0.13 (≈ 0.355 µM) | 1 (≈ 2.73 µM) | 4 (≈ 10.9 µM) | 0.5 (≈ 1.36 µM) | 0.03 (≈ 0.0819 µM) | 0.06 (≈ 0.164 µM) | 0.25 (≈ 0.682 µM) |  | logD [4]: -0.56
Cc1c(F)c(N2CC[C@H](N)C2)nc2c1c(=O)c(C(=O)O)cn2C(C)(C)CF | 0.016 (≈ 0.0421 µM) | 0.25 (≈ 0.657 µM) | 2 (≈ 5.26 µM) | 2 (≈ 5.26 µM) | 0.25 (≈ 0.657 µM) | 2 (≈ 5.26 µM) | 2 (≈ 5.26 µM) | 0.5 (≈ 1.31 µM) | 0.03 (≈ 0.0789 µM) | 0.5 (≈ 1.31 µM) | 0.5 (≈ 1.31 µM) |  | 
O=C(O)c1cn(C2CC2)c2cc(N3CCNCC3)c(F)cc2c1=O [CIPROFLOXACIN] |  | 0.13 (≈ 0.392 µM) | 0.25 (≈ 0.754 µM) | 4 (≈ 12.1 µM) |  |  | 0.5 (≈ 1.51 µM) |  | 0.06 (≈ 0.181 µM) |  | 0.03 (≈ 0.0905 µM) | 2.6 | ED50 (Escherichia coli [6]): 1.2 mg/kg; ED50 (Streptococcus pneumoniae [7]): > 50 mg/kg; ED50 (Staphylococcus): 8 mg/kg
CC(C)(C)n1cc(C(=O)O)c(=O)c2cc(F)c(N3CC[C@H](N)C3)nc21 | 0.02 (≈ 0.0574 µM) | 0.004 (≈ 0.0115 µM) | 0.008 (≈ 0.023 µM) | 1 (≈ 2.87 µM) | 0.03 (≈ 0.0861 µM) | 0.25 (≈ 0.718 µM) | 0.06 (≈ 0.172 µM) | 0.13 (≈ 0.373 µM) | 0.03 (≈ 0.0861 µM) | 0.13 (≈ 0.373 µM) | 0.25 (≈ 0.718 µM) |  | 
Cc1c(F)c(N2CCNCC2)nc2c1c(=O)c(C(=O)O)cn2-c1ccc(F)cc1F | 0.016 (≈ 0.0382 µM) | 0.016 (≈ 0.0382 µM) | 0.25 (≈ 0.598 µM) | 4 (≈ 9.56 µM) | 0.03 (≈ 0.0717 µM) | 1 (≈ 2.39 µM) | 1 (≈ 2.39 µM) | 0.25 (≈ 0.598 µM) | 0.03 (≈ 0.0717 µM) | 0.13 (≈ 0.311 µM) | 0.25 (≈ 0.598 µM) |  | 
O=C(O)c1cn(-c2ccc(F)cc2F)c2nc(N3CC4CC3CN4)c(F)cc2c1=O (stereo unspecified) | 0.004 (≈ 0.00961 µM) | 0.016 (≈ 0.0384 µM) | 0.25 (≈ 0.6 µM) | 1 (≈ 2.4 µM) | 0.016 (≈ 0.0384 µM) | 0.25 (≈ 0.6 µM) | 0.5 (≈ 1.2 µM) | 0.03 (≈ 0.0721 µM) | 0.008 (≈ 0.0192 µM) | 0.06 (≈ 0.144 µM) | 0.06 (≈ 0.144 µM) | 2.7 | T1/2 (Mus musculus): 1.48 h; ED50 (Staphylococcus aureus [9]): 9.5 mg/kg; dose excreted [10]: 7%; half-life (in vivo): 1.72 h
Cc1c(F)c(N2CC3CCC2CN3)nc2c1c(=O)c(C(=O)O)cn2-c1ccc(F)cc1F (stereo unspecified) | 0.008 (≈ 0.018 µM) | 0.008 (≈ 0.018 µM) | 0.06 (≈ 0.135 µM) | 4 (≈ 9 µM) | 0.008 (≈ 0.018 µM) | 0.5 (≈ 1.13 µM) | 0.25 (≈ 0.563 µM) | 0.13 (≈ 0.293 µM) | 0.008 (≈ 0.018 µM) | 0.13 (≈ 0.293 µM) | 0.5 (≈ 1.13 µM) | 1.4 | LD50 [11]: 2500 mg/kg; ED50 (Streptococcus pneumoniae [7]): 9.5 mg/kg; logD [4]: 0.4; ED50 (Staphylococcus aureus [9]): 5.4 mg/kg; LD50 [12]: 24 mg/kg; solubility [13]: 10 µg/mL (≈ 22.5 µM)
O=C(O)c1cn(C2CC2)c2nc(N3CCNCC3)c(F)cc2c1=O | 0.03 (≈ 0.0903 µM) | 0.25 (≈ 0.752 µM) |  |  | 0.06 (≈ 0.181 µM) | 0.5 (≈ 1.5 µM) | 8 (≈ 24.1 µM) | 0.25 (≈ 0.752 µM) | 0.06 (≈ 0.181 µM) | 0.06 (≈ 0.181 µM) | 0.25 (≈ 0.752 µM) | 3.6 | ED50 (Escherichia coli [6]): 0.4 mg/kg; ED50 (Staphylococcus): 7 mg/kg
N[C@H]1CCN(c2nc3c(cc2F)c(=O)c(C(=O)O)cn3-c2ccc(F)cc2F)C1 | 0.008 (≈ 0.0198 µM) | 0.008 (≈ 0.0198 µM) | 0.06 (≈ 0.148 µM) | 0.5 (≈ 1.24 µM) | 0.016 (≈ 0.0396 µM) | 0.25 (≈ 0.618 µM) | 0.13 (≈ 0.322 µM) | 0.03 (≈ 0.0742 µM) | 0.008 (≈ 0.0198 µM) | 0.06 (≈ 0.148 µM) | 0.06 (≈ 0.148 µM) |  | 
N[C@H]1CCN(c2nc3c(cc2F)c(=O)c(C(=O)O)cn3C2CC2)C1 | 0.002 (≈ 0.00602 µM) | 0.016 (≈ 0.0481 µM) | 0.25 (≈ 0.752 µM) | 2 (≈ 6.02 µM) | 0.016 (≈ 0.0481 µM) | 0.25 (≈ 0.752 µM) | 0.25 (≈ 0.752 µM) | 0.03 (≈ 0.0903 µM) | 0.004 (≈ 0.012 µM) | 0.004 (≈ 0.012 µM) | 0.016 (≈ 0.0481 µM) |  | 
CC(C)(C)n1cc(C(=O)O)c(=O)c2cc(F)c(N3CCNCC3)nc21 | 0.02 (≈ 0.0574 µM) | 0.06 (≈ 0.172 µM) | 1 (≈ 2.87 µM) | 8 (≈ 23 µM) | 0.06 (≈ 0.172 µM) | 0.5 (≈ 1.44 µM) | 1 (≈ 2.87 µM) | 0.13 (≈ 0.373 µM) | 0.03 (≈ 0.0861 µM) | 0.06 (≈ 0.172 µM) | 0.06 (≈ 0.172 µM) |  | logD [4]: -0.33; solubility [13]: 820 µg/mL (≈ 2350 µM)
